ChEMBL document CHEMBL2163251, “Synthesis and pharmacological evaluation of indolinone derivatives as novel ghrelin receptor antagonists” (Bioorg Med Chem, 2012)
Blank lines part the entries; values can stand above or below the compound they belong to. The source made the active and inactive calls. The calls are words filed in the database; no cut-off is given here.

What was measured:
[1] = molecular target: T1, Growth hormone secretagogue receptor type 1 (Homo sapiens, UniProt Q92847); test: Antagonist activity at human GHSR1 expressed in CHO-CREluc cells after 4 hrs by Luciferase reporter assay; format: functional, cell-based
In short: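 hGHSR1a stably cloned into CHO line carrying CRE-luciferase reporter (six CRE upstream of firefly luciferase). Cells plated in MEM with 10% dialysed FBS. Stimulation medium held 0.1 µM forskolin and 3 nM human ghrelin. Luciferase read by photon counting.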

[2] = molecular target: T1, Growth hormone secretagogue receptor type 1; test: Displacement of [125I]-ghrelin from human GHSR1 expressed in CHO-CREluc cells after 1 hr by scintillation counting; format: cell-based
In short: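 Crude membranes from CHO-CREluc-hGHSR1a cells were homogenized in TM buffer (10 mM Tris-HCl pH 7.4, 10 mM MgCl2) and spun at 40,000g. Incubated 1 h in TM buffer with 0.25% BSA and 10% dialysed FBS, 0.25 nM [125I] human ghrelin and increasing compound concentrations. Harvested on PEI-pretreated GF/B filters and washed with cold buffer. Bound radioactivity counted by scintillation.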

P-glycoprotein = test: P-glycoprotein-mediated efflux ratio of the compound; format: ADME; conditions: not told
Rattus norvegicus [3] = test: Inhibition of ghrelin induced food intake in CD rat at 10 mg/kg, ip administered 30 mins prior to icv ghrelin challenge measured after 4 hrs; format: functional; conditions: route intraperitoneal
In short: (§1)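 Adult male CD rats (200–300 g) fitted with lateral-ventricle cannulae. Dosed 10 mg/kg ip 30 min before icv rat ghrelin (10 µg/rat in 15 µl) or saline. Cumulative food intake measured hourly for 4 h, n=6–7 per group.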

Rattus norvegicus [4] = test: Inhibition of ghrelin-induced gastric emptying in CD rat at 3 mg/kg, ip; format: functional; conditions: Stomach, route intraperitoneal
In short: (§2)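 24 h fasted male CD rats dosed ip (vehicle 2 ml/kg), then given rat ghrelin 20 µg/kg iv. BaSO4 meal (75% w/v in 0.5% CMC, 1 ml/100 g) given by gavage. Stomach content weighed at 0 or 60 min and compared with drug-free controls killed at t=0.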

Rattus norvegicus [5] = test: Inhibition of ghrelin-induced gastric emptying in CD rat at 10 mg/kg, ip; format: functional; conditions: Stomach, route intraperitoneal; in short: as §2
[6] = Permeability across human Caco2/TC7 cells assessed as compound recovery; format: ADME, cell-based; conditions: Caco-2, read-out: permeability
[7] = Permeability across human Caco2/TC7 cells compound transport; format: ADME, cell-based; conditions: Caco-2, read-out: permeability
[8] = Drug metabolism in mouse liver microsomes at 5 uM after 24 hrs; format: ADME, Microsome; conditions: read-out: Drug metabolism
In short: (§3)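 Compound at 5 µM incubated 24 h with isolated hepatic microsomal fractions from mouse, rat or human.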

[9] = Drug metabolism in rat liver microsomes at 5 uM after 24 hrs; format: ADME, Microsome; conditions: read-out: Drug metabolism; in short: as §3
[10] = Drug metabolism in human liver microsomes at 5 uM after 24 hrs; format: ADME, Microsome; conditions: read-out: Drug metabolism; in short: as §3
Hepatocyte = test: Intrinsic clearance in human hepatocytes assessed per million cells at 5 uM; format: ADME, cell-based
[11] = Binding affinity at adenosine receptor at 10 uM
[12] = Binding affinity at adrenergic receptor at 10 uM
[13] = Binding affinity at cannbinoids receptor at 10 uM
[14] = Binding affinity at dopamine receptor at 10 uM
[15] = Binding affinity at histamine receptor at 10 uM
[16] = Binding affinity at muscarinic receptor at 10 uM
[17] = Binding affinity at opioids receptor at 10 uM
[18] = Binding affinity at serotonin receptor at 10 uM
[19] = Binding affinity at vasopressin receptor at 10 uM
Rattus norvegicus [20] = test: Inhibition of ghrelin-induced gastric emptying in ip dosed CD rat; format: functional, organism-based; conditions: Stomach; in short: as §2
Rattus norvegicus [21] = test: Inhibition of gastric emptying in CD rat at 3 mg/kg, ip; format: functional; conditions: Stomach, route intraperitoneal
In short: (§4)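 24 h fasted male CD rats dosed ip (vehicle 2 ml/kg), no ghrelin. BaSO4 meal (75% w/v in 0.5% CMC, 1 ml/100 g) given by gavage. Rats killed at 0 or 60 min and stomach content weighed. Result expressed relative to the mean content of drug-free controls killed at t=0.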

Rattus norvegicus [22] = test: Inhibition of gastric emptying in CD rat at 10 mg/kg, ip; format: functional; conditions: Stomach, route intraperitoneal; in short: as §4
Mus musculus [23] = test: Inhibition of ghrelin-induced food intake in fasted C57/BL6N mouse at 10 mg/kg, ip up to 6 hrs; format: functional, organism-based; parameters: dose 10 mg/kg
In short: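 Male C57BL/6 mice fasted overnight and dosed ip 10 mg/kg (vehicle 10 ml/kg) 1 h before refeeding. Cumulative food intake recorded after food return.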

Rattus norvegicus [24] = test: Inhibition of ghrelin induced food intake in CD rat at 10 mg/kg, ip administered 30 mins prior to icv ghrelin challenge measured after 1 hr; format: functional; conditions: route intraperitoneal; in short: as §1
Rattus norvegicus [25] = test: Inhibition of ghrelin induced food intake in CD rat at 10 mg/kg, ip administered 30 mins prior to icv ghrelin challenge measured after 2 hrs; format: functional; conditions: route intraperitoneal; in short: as §1
Rattus norvegicus [26] = test: Inhibition of ghrelin induced food intake in CD rat at 10 mg/kg, ip administered 30 mins prior to icv ghrelin challenge measured after 3 hrs; format: functional; conditions: route intraperitoneal; in short: as §1
Mus musculus [27] = test: Effect of glucose tolerance in fasted C57/BL6N mouse assessed as inhibition of glucose excursion at 30 mg/kg, po administered 30 mins before glucose challenge measured after 20 to 120 mins by IPGTT; format: functional
In short: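 Male C57/Bl6N mice fasted 16–18 h, then given 30 mg/kg or vehicle by oral gavage. Fasting glucose read from tail blood 30 min after dosing. Glucose 2 g/kg ip given 30 min later, with glucose measured at 20–120 min. […] calculated by trapezoidal method and expressed as % of vehicle AUC.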

[28] = Binding affinity at receptor at 10 uM
Mus musculus [29] = test: Effect of glucose tolerance in fasted C57/BL6N mouse assessed as inhibition of glucose excursion at 30 mg/kg, po measured after 20 to 120 mins by IPGTT

T1 sequence (Q92847 whole entry): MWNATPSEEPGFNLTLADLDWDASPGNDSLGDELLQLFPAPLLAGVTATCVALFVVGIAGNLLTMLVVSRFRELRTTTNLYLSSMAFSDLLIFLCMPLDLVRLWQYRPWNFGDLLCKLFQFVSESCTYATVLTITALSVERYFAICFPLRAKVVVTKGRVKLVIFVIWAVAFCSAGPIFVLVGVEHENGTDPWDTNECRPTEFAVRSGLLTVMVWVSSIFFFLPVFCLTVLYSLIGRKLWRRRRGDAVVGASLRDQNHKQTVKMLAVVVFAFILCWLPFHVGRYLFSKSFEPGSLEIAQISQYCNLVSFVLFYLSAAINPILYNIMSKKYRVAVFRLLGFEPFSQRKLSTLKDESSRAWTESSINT

IC50 [1]: > 10 µM
SMILES: CN(C)CCN(C)CC(=O)NC1(c2ccc(Cl)cc2)C(=O)Nc2cc(Cl)c(Cl)cc21 (racemic)

IC50 [1]: 0.047 µM
Ki [2]: 0.249 µM
SMILES: CN1CCN(CC(=O)N[C@]2(c3ccc(Cl)cc3)C(=O)Nc3cc(Cl)c(Cl)cc32)CC1

IC50 [1]: 0.11 µM
SMILES: CN(C)[C@H]1CCN(CC(=O)NC2(c3ccc(Cl)c(Cl)c3)C(=O)Nc3cc(Cl)cc(Cl)c32)C1 (stereo partly drawn)

IC50 [1]: 0.525 µM
SMILES: COc1ccc(C2(NC(=O)CN3CCN(C)CC3)C(=O)Nc3cc(Cl)c(C)cc32)cc1 (single isomer, unassigned; (+))

IC50 [1]: 0.239 µM
SMILES: CN(C)C1CCN(CC(=O)NC2(c3ccc(Cl)c(Cl)c3)C(=O)Nc3cc(Cl)cc(Cl)c32)CC1 (single isomer, unassigned; (+))

IC50 [1]: 0.047 µM
SMILES: CCN1CCCC(CC(=O)NC2(c3ccc(Cl)c(Cl)c3)C(=O)Nc3cc(Cl)cc(Cl)c32)C1 (single isomer, unassigned; (+))

IC50 [1]: > 10 µM
SMILES: Cc1cc2c(cc1Cl)NC(=O)C2(NC(=O)CN1CCN(C)CC1)c1ccc(Cl)cc1Cl (racemic)

IC50 [1]: 0.111 µM
SMILES: CN1CCN(CC(=O)NC2(c3ccc(Cl)c(Cl)c3)C(=O)Nc3cc(Cl)ccc32)CC1 (single isomer, unassigned; (+))

IC50 [1]: 0.273 µM
SMILES: CN1CCN(CC(=O)NC2(c3ccc(Cl)cc3)C(=O)Nc3cc(Cl)c(Cl)c(Cl)c32)CC1 (racemic)

IC50 [1]: 1.47 µM
SMILES: CN1CCN(CC(=O)NC2(c3ccc(C(C)(C)C)cc3)C(=O)Nc3cc(Cl)c(Cl)cc32)CC1 (single isomer, unassigned; (+))

IC50 [1]: > 10 µM
SMILES: Cc1cc2c(cc1Cl)NC(=O)C2(NC(=O)CN1CCN(C)CC1)c1ccccc1Cl (racemic)

IC50 [1]: 2.78 µM
SMILES: CCN1CCN(CC(=O)NC2(c3ccc(Cl)c(Cl)c3)C(=O)Nc3cc(Cl)cc(Cl)c32)CC1=O (single isomer, unassigned; (+))

IC50 [1]: 0.001 µM
Ki [2]: 0.003 µM
efflux ratio (P-glycoprotein): 58
SMILES: CCN1CCC(CC(=O)NC2(c3ccc(Cl)c(Cl)c3)C(=O)Nc3cc(Cl)cc(Cl)c32)CC1 (single isomer, unassigned; (+))

IC50 [1]: 0.129 µM
Ki [2]: 0.286 µM
SMILES: CCN1CCN(CC(=O)NC2(c3ccc(Cl)cc3)C(=O)Nc3cc(Cl)c(C)cc32)CC1 (racemic)

IC50 [1]: > 10 µM
SMILES: CN1CCN(CC(=O)NC2(c3ccc(Cl)cc3)C(=O)Nc3cc(Cl)c(Cl)cc32)CC1 (single isomer, unassigned; (-))

IC50 [1]: 0.007 µM
Ki [2]: 0.008 µM
recovery [6]: 51.8%
Papp [7]: 0.385 ×10⁻⁶ cm/s
metabolised at 24 h, 5 µM [8]: 44%
metabolised at 24 h, 5 µM [9]: 45%
metabolised at 24 h, 5 µM [10]: 41%
CLint (Hepatocyte): 0.097 mL/h/10⁶ cells
efflux ratio (P-glycoprotein): 6.6
Activity [11]: inactive
Activity [12]: inactive
Activity [13]: inactive
Activity [14]: inactive
Activity [15]: inactive
Activity [16]: inactive
Activity [17]: inactive
Activity [18]: inactive
Activity [19]: inactive
Activity [28]: inactive
SMILES: CCN1CCN(CC(=O)NC2(c3ccc(Cl)c(Cl)c3)C(=O)Nc3cc(Cl)cc(Cl)c32)CC1 (single isomer, unassigned; (+))
inhibition in vivo at 10 mg/kg (Rattus norvegicus [3]): 53%
inhibition in vivo at 3 mg/kg (Rattus norvegicus [4]): 55%
inhibition in vivo at 10 mg/kg (Rattus norvegicus [5]): 62%
inhibition (Rattus norvegicus [20]): Dose-dependent effect
inhibition in vivo at 3 mg/kg (Rattus norvegicus [21]): 68%
inhibition in vivo at 10 mg/kg (Rattus norvegicus [22]): 55%
inhibition (Mus musculus [23]): Active
inhibition in vivo at 10 mg/kg (Rattus norvegicus [24]): 58%
inhibition in vivo at 10 mg/kg (Rattus norvegicus [25]): 60%
inhibition in vivo at 10 mg/kg (Rattus norvegicus [26]): 61%
inhibition in vivo at 30 mg/kg (Mus musculus [27]): 32%

IC50 [1]: 0.22 µM
Ki [2]: > 1 µM
SMILES: Cc1cc2c(cc1Cl)NC(=O)C2(NC(=O)CN1CCN(C)CC1)c1ccc(Cl)c(Cl)c1 (racemic)

IC50 [1]: 0.11 µM
Ki [2]: 0.202 µM
SMILES: CCN1CCN(CC(=O)NC2(c3ccc(Cl)cc3)C(=O)Nc3cc(Cl)c(Cl)cc32)CC1 (racemic)

IC50 [1]: 0.072 µM
Ki [2]: 0.044 µM
SMILES: CN1CCN(CC(=O)NC2(c3ccc(Cl)cc3)C(=O)Nc3cc(Cl)cc(Cl)c32)CC1 (single isomer, unassigned; (+))

IC50 [1]: 0.14 µM
SMILES: CN1CCN(CC(=O)NC2(c3ccc(Cl)cc3)C(=O)Nc3cc(Cl)ccc32)CC1 (single isomer, unassigned; (+))

IC50 [1]: 0.7 µM
SMILES: COc1ccc(C2(NC(=O)CN3CCN(C)CC3)C(=O)Nc3cc(Cl)c(Cl)cc32)cc1 (single isomer, unassigned; (+))

IC50 [1]: > 10 µM
SMILES: Cc1cc2c(cc1Cl)NC(=O)C2(NC(=O)CN1CCNCC1)c1ccc(Cl)cc1 (racemic)

IC50 [1]: 0.024 µM
SMILES: CN1CCN(CC(=O)NC2(c3ccc(Cl)c(Cl)c3)C(=O)Nc3cc(Cl)cc(Cl)c32)CC1 (single isomer, unassigned; (+))

IC50 [1]: > 10 µM
SMILES: Cc1cc2c(cc1Cl)NC(=O)C2(NC(=O)CN1CCN(Cc2ccccc2)CC1)c1ccc(Cl)cc1 (racemic)

IC50 [1]: 0.025 µM
SMILES: CN(C)[C@@H]1CCN(CC(=O)NC2(c3ccc(Cl)c(Cl)c3)C(=O)Nc3cc(Cl)cc(Cl)c32)C1 (stereo partly drawn)

IC50 [1]: 1.18 µM
SMILES: Cc1cc2c(cc1Cl)NC(=O)C2(NC(=O)CN1CCN(C)CC1)c1cccc(Cl)c1 (racemic)

IC50 [1]: 0.251 µM
SMILES: Cc1cc2c(cc1Cl)C(NC(=O)CN1CCN(C)CC1)(c1ccc(Cl)cc1)C(=O)N2 (single isomer, unassigned; (+))

IC50 [1]: 1.39 µM
SMILES: CN1CCN(CC(=O)NC2(c3ccc(Cl)cc3)C(=O)Nc3c(Cl)cc(Cl)cc32)CC1 (single isomer, unassigned; (+))

IC50 [1]: 2.54 µM
SMILES: CC1CCN(CC(=O)NC2(c3ccc(Cl)cc3)C(=O)Nc3cc(Cl)c(Cl)cc32)CC1 (racemic)

SMILES: CCC1=C(C)CN(C(=O)NCCc2ccc(S(=O)(=O)NC(=O)N[C@H]3CC[C@H](C)CC3)cc2)C1=O
inhibition (Mus musculus [29]): Active

IC50 [1]: > 10 µM
SMILES: Cc1cc2c(cc1Cl)NC(=O)C2(NC(=O)CN1CCN(c2ccncc2)CC1)c1ccc(Cl)cc1 (racemic)

IC50 [1]: 0.213 µM
Ki [2]: 0.392 µM
SMILES: Cc1cc2c(cc1Cl)NC(=O)C2(NC(=O)CN1CCN(C)CC1)c1ccc(Cl)cc1 (racemic)

IC50 [1]: 0.064 µM
SMILES: CN1CCCN(CC(=O)NC2(c3ccc(Cl)c(Cl)c3)C(=O)Nc3cc(Cl)cc(Cl)c32)CC1 (single isomer, unassigned; (+))

IC50 [1]: 0.038 µM
Ki [2]: 0.121 µM
SMILES: C=CCN1CCN(CC(=O)NC2(c3ccc(Cl)c(Cl)c3)C(=O)Nc3cc(Cl)cc(Cl)c32)CC1 (single isomer, unassigned; (+))

IC50 [1]: 1.16 µM
SMILES: Cc1ccc2c(c1Cl)C(NC(=O)CN1CCN(C)CC1)(c1ccc(Cl)cc1)C(=O)N2 (racemic)
